What was measured:
MT4 = experiment: Cytotoxicity against human MT4 cells assessed as reduction in cell viability after 3 days by CellTiter-Glo luminescent assay; format: cell-based; conditions: mt4, 72 h
[1] = Therapeutic index, ratio of CC50 for human MT4 cells to EC50 for HIV1 NL4-3 infected in human MT4 cells; format: toxicity, cell-based; conditions: read-out: Ratio CC50/EC50
How it was run: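 TI calculated as CC50 (CellTiter-Glo, MT4 cells, 3 days) divided by EC50 (HIV-1 NL4-3 Nanoluc-sec multicycle replication in MT4 cells, luciferase read-out); CC50/EC50 below 5 taken as no selective anti-HIV activity.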

[2] = tested on: Human immunodeficiency virus 1; experiment: Antiviral activity against HIV1 NL4-3 infected in human MT4 cells by luciferase reporter gene assay; format: functional, organism-based
How it was run: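 HIV-1 NL4-3 Nanoluc-sec reporter virus (secreted NanoLuc insert) infecting MT4 cells, multicycle replication format, compounds at various concentrations; replication read as NanoLuc luciferase activity (Nano-Glo).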

[3] = Human immunodeficiency virus 1, NL4-3, MT4, read-out: EC50

| Compound | CC50 (MT4) | selectivity ratio [1] | EC50 [2, 3] | EC50 [2] |
| --- | --- | --- | --- | --- |
| CC(=O)O[C@H]1[C@H](O)[C@@]2(C)[C@@H]3CC[C@H]4C(C)(C)[C@@H](O[C@@H]5OC[C@@H](O)[C@H](O)[C@H]5O)CC[C@@]45C[C@@]35CC[C@@]23CO[C@@](C)(CCC(=O)C(C)(C)O)[C@@H]13 | > 40 µM | < 5 | > 10 µM | – |
| CC(=O)O[C@H]1[C@@H](OC(C)=O)[C@@]2(C)[C@@H]3CC[C@H]4C(C)(C)[C@@H](OC(=O)CCCC(=O)O)CC[C@@]45C[C@@]35CC[C@@]23CO[C@@]2(C(C)(C)O)CC[C@](C)(O2)[C@@H]13 | > 20 µM | < 5 | – | Not Active |
| CC(=O)O[C@H]1[C@@H](OC(C)=O)[C@@]2(C)[C@@H]3CC[C@H]4C(C)(C)[C@@H](OC(=O)CC(C)(C)C(=O)O)CC[C@@]45C[C@@]35CC[C@@]23CO[C@@]2(C(C)(C)O)CC[C@](C)(O2)[C@@H]13 | > 20 µM | > 800 | 0.025 µM | – |
| CC(=O)O[C@H]1[C@H](O)[C@H]([C@]2(C)CC[C@@H](C(C)(C)O)O2)[C@@]2(C)CC[C@@]34C[C@@]35CC[C@H](O[C@@H]3OC[C@@H](O)[C@H](O)[C@H]3O)C(C)(C)[C@@H]5CC[C@H]4[C@]12C | > 40 µM | – | 4.85 µM | – |
| CC1(C)[C@@H](O)CC[C@]23C[C@]24CC[C@]25CO[C@@]6(C(C)(C)O)CC[C@](C)(O6)[C@H]2[C@@H](O)[C@@H](O)[C@@]5(C)[C@@H]4CC[C@@H]13 | > 40 µM | < 5 | > 40 µM | – |
| CC(=O)O[C@H]1[C@@H](OC(C)=O)[C@@]2(C)[C@@H]3CC[C@H]4C(C)(C)[C@@H](OC(=O)CCC(C)(C)C(=O)O)CC[C@@]45C[C@@]35CC[C@@]23CO[C@@]2(C(C)(C)O)CC[C@](C)(O2)[C@@H]13 | > 5 µM | – | 0.048 µM | – |
| CC(=O)O[C@H]1[C@@H](OC(C)=O)[C@@]2(C)[C@@H]3CC[C@H]4C(C)(C)[C@@H](OC(C)=O)CC[C@@]45C[C@@]35CC[C@@]23CO[C@@]2(C(C)(C)O)CC[C@](C)(O2)[C@@H]13 | > 40 µM | – | 2.44 µM | – |
| CC(=O)O[C@H]1[C@@H]2O[C@@]3(C(C)(C)O[C@H]4O[C@H](CO)[C@@H](O)[C@H](O)[C@H]4O)CC[C@](C)(O3)[C@@H]2[C@@]2(C)CC[C@@]34C[C@@]35CC[C@H](O[C@@H]3OC[C@@H](O)[C@H](O)[C@H]3O)C(C)(C)[C@@H]5CC[C@H]4[C@]12C | 35.4 µM | 9.4 | 3.76 µM | – |
| CC(=O)O[C@H]1[C@@H](OC(C)=O)[C@@]2(C)[C@@H]3CC[C@H]4C(C)(C)C(=O)CC[C@@]45C[C@@]35CC[C@@]23CO[C@@]2(C(C)(C)O)CC[C@](C)(O2)[C@@H]13 | > 30 µM | < 5 | – | Not Active |
| C[C@@H]1O[C@@H](O[C@H]2[C@H](O[C@H]3CC[C@]45C[C@]46CC[C@]4(C)[C@@H]([C@]7(C)CC[C@@H](C(C)(C)O)O7)[C@@H](O)C[C@@]4(C)[C@@H]6[C@@H](O)C[C@H]5C3(C)C)OC[C@@H](O)[C@@H]2O)[C@H](O)[C@H](O)[C@H]1O | > 40 µM | < 5 | > 10 µM | – |
| CC(=O)O[C@H]1[C@@H](OC(C)=O)[C@@]2(C)[C@@H]3CC[C@H]4C(C)(C)[C@@H](OC(=O)CCC(=O)O)CC[C@@]45C[C@@]35CC[C@@]23CO[C@@]2(C(C)(C)O)CC[C@](C)(O2)[C@@H]13 | > 40 µM | – | 7.7 µM | – |
| CC(=O)O[C@H]1[C@@H](OC(C)=O)[C@@]2(C)[C@@H]3CC[C@H]4C(C)(C)[C@@H](OC(=O)COCC(=O)O)CC[C@@]45C[C@@]35CC[C@@]23CO[C@@]2(C(C)(C)O)CC[C@](C)(O2)[C@@H]13 | > 5 µM | – | 0.12 µM | – |
| CC(=O)O[C@H]1[C@@H](O)[C@@]2(C)[C@@H]3[C@@H](O)C[C@H]4C(C)(C)[C@@H](O[C@@H]5OC[C@@H](O)[C@H](O)[C@H]5O)CC[C@@]45C[C@@]35CC[C@@]23CO[C@@]2(C(C)(C)O)CC[C@](C)(O2)[C@@H]13 | > 40 µM | < 5 | – | Not Active |
| CC(=O)O[C@H]1[C@@H](OC(C)=O)[C@@]2(C)[C@@H]3CC[C@H]4C(C)(C)[C@@H](OC(=O)CC(C)C(=O)O)CC[C@@]45C[C@@]35CC[C@@]23CO[C@@]2(C(C)(C)O)CC[C@](C)(O2)[C@@H]13 (some centres not stated) | > 20 µM | – | 1.11 µM | – |
| CC(C)(O)[C@@H]1CC[C@@](C)([C@H]2[C@@H](O)[C@H](O)[C@@]3(C)[C@@H]4[C@@H](O)C[C@H]5C(C)(C)[C@@H](O[C@@H]6OC[C@@H](O)[C@H](O)[C@H]6O)CC[C@@]56C[C@@]46CC[C@]23C)O1 | > 40 µM | < 5 | – | Not Active |
| CC(=O)O[C@H]1[C@@H]2O[C@@]3(C(C)(C)O)CC[C@](C)(O3)[C@@H]2[C@@]2(CO)CC[C@@]34C[C@@]35CC[C@H](O[C@@H]3OC[C@@H](O)[C@H](O)[C@H]3O)C(C)(C)[C@@H]5CC[C@H]4[C@]12C | > 40 µM | < 5 | – | Not Active |
| CC(=O)O[C@H]1[C@@H](OC(C)=O)[C@@]2(C)[C@@H]3CC[C@H]4C(C)(C)[C@@H](OC(=O)CC5(CC(=O)O)CCCC5)CC[C@@]45C[C@@]35CC[C@@]23CO[C@@]2(C(C)(C)O)CC[C@](C)(O2)[C@@H]13 | > 20 µM | – | 1.59 µM | – |
| CC(=O)O[C@H]1[C@@H](OC(C)=O)[C@@]2(C)[C@@H]3CC[C@H]4C(C)(C)[C@@H](O[C@@H]5OC[C@@H](O)[C@H](O)[C@H]5O)CC[C@@]45C[C@@]35CC[C@@]23CO[C@@]2(C(C)(C)O)CC[C@](C)(O2)[C@@H]13 | > 40 µM | – | 2.32 µM | – |
| CC(=O)O[C@H]1[C@@H](O)[C@@]2(C)[C@@H]3CC[C@H]4C(C)(C)[C@@H](O[C@@H]5OC[C@@H](O)[C@H](O)[C@H]5O)CC[C@@]45C[C@@]35CC[C@@]23CO[C@@]2(C(C)(C)O)CC[C@](C)(O2)[C@@H]13 | > 40 µM | – | 4.65 µM | – |
| C[C@@H]1O[C@@H](O[C@H]2[C@H](O[C@H]3CC[C@]45C[C@]46CC[C@]4(C)[C@@H]([C@]7(C)CC[C@@H](C(C)(C)O)O7)[C@@H](O)C[C@@]4(C)[C@@H]6CC[C@H]5C3(C)C)OC[C@@H](O)[C@@H]2O)[C@H](O)[C@H](O[C@@H]2O[C@H](CO)[C@@H](O)[C@H](O)[C@H]2O)[C@H]1O | > 40 µM | < 5 | > 10 µM | – |
| CC1(C)[C@@H](O[C@@H]2OC[C@@H](O)[C@H](O)[C@H]2O)CC[C@]23C[C@]24CC[C@]25CO[C@@]6(C(C)(C)O)CC[C@](C)(O6)[C@H]2[C@@H](O)[C@@H](O)[C@@]5(C)[C@@H]4CC[C@@H]13 | > 40 µM | – | 7.62 µM | – |
| CC(=O)O[C@H]1[C@@H](OC(C)=O)[C@@]2(C)[C@@H]3CC[C@H]4C(C)(C)[C@@H](O)CC[C@@]45C[C@@]35CC[C@@]23CO[C@@]2(C(C)(C)O)CC[C@](C)(O2)[C@@H]13 | > 40 µM | < 5 | – | Not Active |
| CC(=O)O[C@H]1[C@@H](OC(C)=O)[C@@]2(C)[C@@H]3CC[C@H]4C(C)(C)[C@@H](O[C@@H]5OC[C@@H](O)[C@H](O)[C@H]5O)CC[C@@]45C[C@@]35CC[C@@]23CO[C@@](C)(CCC(=O)C(C)(C)O)[C@@H]13 | > 30 µM | < 5 | > 30 µM | – |
| CC(=O)O[C@H]1[C@@H](OC(C)=O)[C@@]2(C)[C@@H]3CC[C@H]4C(C)(C)[C@@H](OC(=O)CC(C)(C)CC(=O)O)CC[C@@]45C[C@@]35CC[C@@]23CO[C@@]2(C(C)(C)O)CC[C@](C)(O2)[C@@H]13 | > 20 µM | < 5 | – | Not Active |
| CCC(=O)O[C@H]1CC[C@]23C[C@]24CC[C@]25CO[C@@]6(C(C)(C)O)CC[C@](C)(O6)[C@H]2[C@@H](OC(C)=O)[C@@H](OC(C)=O)[C@@]5(C)[C@@H]4CC[C@H]3C1(C)C | > 40 µM | < 5 | – | Not Active |
| CC(=O)O[C@H]1[C@@H](OC(C)=O)[C@@]2(C)[C@@H]3CC[C@H]4C(C)(C)[C@@H](OC(=O)CC(C)CC(=O)O)CC[C@@]45C[C@@]35CC[C@@]23CO[C@@]2(C(C)(C)O)CC[C@](C)(O2)[C@@H]13 (mixture of isomers) | > 20 µM | < 5 | – | Not Active |
| C=C(C)[C@@H]1CC[C@]2(C(=O)O)CC[C@]3(C)[C@H](CC[C@@H]4[C@@]5(C)CC[C@H](OC(=O)CC(C)(C)C(=O)O)C(C)(C)[C@@H]5CC[C@]43C)[C@@H]12 [BEVIRIMAT] | 15.9 µM | 612 | 0.026 µM | – |
| Cc1cn([C@H]2C[C@H](N=[N+]=[N-])[C@@H](CO)O2)c(=O)[nH]c1=O [ZIDOVUDINE] | 77.5 µM | – | – | – |

— ChEMBL document CHEMBL4316590, “Discovery and synthesis of novel beesioside I derivatives with potent anti-HIV activity” (Eur J Med Chem, 2019)
